# Compound activity (PubChem)
# Cneo AK release: Cryptococcus neoformans cell lysis inducers, primary screen, AK release luminescence, single concentration | C. neoformans lysis, adenylate kinase release luminescence, 4 h; normalised: neutral wells 0, clomiphene wells 100 | lysis activity, % at 15 µM | hit rate 0.2% among 360,000 | AID 651654, 2012;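 active = mean lysis activity across replicates of at least 80%, whatever share of replicates individually reach that level; inactive = mean lysis activity below 80%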
#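 Assay system: C. neoformans cells. Amount: yeast cell density of 5 × 10^6 cells/mL. Technique: AK luminescence. Buffer or medium: YPD. Times: static 4 h at 37 °C with compound, 1 h detection. Dosing: single-point compound dose. Read-out: lysis from increased AK signal.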
# rRNA inh HTS: reduced GFP signal of wild-type E. coli, primary screen, bacterial rRNA inhibitor project, GFP/RFP fluorescence, OD600, single point | E. coli WT GFP vs humanized-ribosome RFP mutants, 24 h; active compounds read low; DMSO median 0, no signal -100 | GFP signal change (wild-type ribosome), % (test concentration not listed) | hit rate 1.6% among 350,000;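 active = significant combined selectivity score with lowered wild-type GFP, culture density cut under 30%, mutant RFP and density less affected; inactive = any of these conditions unmet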
# iPSC survival up: enhancers of single-cell hiPSC survival, primary screen, ATPlite luminescence; hit rate 0.044% among 360,000; survival enhancement, % at 20 µM; 100% = ROCK inhibitor wells, 0% = DMSO; in the data active = survival enhancement above about 18%;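 note: cells exposed to compounds for 16 hours before the ATP read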
# SKN-1 block: suppressors of acrylamide-induced Pgst-4::GFP reporter in worms, primary screen, SKN-1 inhibitor project, whole organism, uHTS, GFP/RFP fluorescence ratio, strain VP596; hit rate 0.49% among 360,000; inhibition, % at 21.8 µM; AID 624304, 2012; C. elegans VP596 Pgst-4::GFP/RFP ratio, 24 h;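 active = interference check ratio from 0.5 to 1.5 plus GFP to RFP signal ratio inhibition reaching or exceeding a fixed threshold, cut at about 30% in these data, passing the limit was not always enough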
# MT1-MMP act inh: blockers of MT1-MMP proenzyme processing, primary screen, HT1080 RFP-PRO-GFP cells, GFP/RFP fluorescence; GFP/RFP ratio fluorescence, overnight; percent of plate control window, DMSO zero; GFP/RFP ratio change, % at 20 µM; Matrix metalloproteinase-14 (Homo sapiens), P50281; hit rate 0.061% among 360,000;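 active = GFP/RFP ratio change of at least 30% with cell ATP level not reduced by more than half and red fluorescence within 50% of control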
#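 Test system: HT1080 RFP-PRO-GFP cells; Benchmarks: DMSO and RFP-L50D-GFP cell wells; Timing: cells overnight before dosing, compound overnight, 37 °C, 5% CO2; Compound: one 20 µM compound dose with 1% DMSO; Read-out: GFP/RFP fluorescence ratio.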
# DAGLB inh: DAGLB lipase inhibitors, primary screen, biochemical, fluorescence, HTS; AID 504411, 2011; Diacylglycerol lipase-beta (Homo sapiens), Q8NCG7; hit rate 0.059% among 340,000; inhibition, % at 5.17 µM; HEK293T DAGLB membrane lysate, EnzChek fluorogenic substrate; in the data active = inhibition above about 34%;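 note: 0% = enzyme with vehicle and 100% = wells lacking enzyme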
# Target sequence (Q8NCG7 whole entry, looked up): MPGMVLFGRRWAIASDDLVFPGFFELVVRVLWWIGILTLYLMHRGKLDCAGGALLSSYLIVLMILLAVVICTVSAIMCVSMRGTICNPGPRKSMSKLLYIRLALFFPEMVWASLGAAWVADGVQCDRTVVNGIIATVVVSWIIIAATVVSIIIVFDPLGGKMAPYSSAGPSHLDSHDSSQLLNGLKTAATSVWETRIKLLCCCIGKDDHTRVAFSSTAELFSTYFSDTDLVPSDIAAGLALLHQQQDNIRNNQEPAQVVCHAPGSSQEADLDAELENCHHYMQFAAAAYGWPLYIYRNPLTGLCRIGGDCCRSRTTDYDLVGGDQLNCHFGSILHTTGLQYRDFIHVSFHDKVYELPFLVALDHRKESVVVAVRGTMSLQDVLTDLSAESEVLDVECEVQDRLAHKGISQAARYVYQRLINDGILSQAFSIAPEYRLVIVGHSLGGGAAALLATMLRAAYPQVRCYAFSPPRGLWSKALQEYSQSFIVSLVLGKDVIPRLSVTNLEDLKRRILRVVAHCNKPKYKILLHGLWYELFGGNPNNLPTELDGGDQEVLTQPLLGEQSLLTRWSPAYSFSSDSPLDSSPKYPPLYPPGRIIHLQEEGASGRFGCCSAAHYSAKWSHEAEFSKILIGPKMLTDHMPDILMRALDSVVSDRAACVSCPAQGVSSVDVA
# Active calls of the source: *; / = no result shown; ! = not confirmed by another sample. Most compounds without a hit are left out; they make up all but 1.8% or so of the library.
SMILES,Cneo AK release,rRNA inh HTS,iPSC survival up,SKN-1 block,MT1-MMP act inh,DAGLB inh
CO[C@@H]1CN(C)C(=O)c2cc(NS(=O)(=O)c3cn(C)cn3)ccc2OC[C@H](C)N(C)C[C@@H]1C,-2,1,/,/,/,/
C(=N/n1c2ccccc2c2ccccc21)/c1ccco1,-4,/,-2,51*,21,-6
Cc1ccccc1N1CCN(Cc2ccc(Br)o2)CC1,-4,-27*,0,19,-4,-9
CCCCn1nnnc1NCc1ccc(C)s1,2,/,-1,41*,4,0
COc1ccc(-c2nc(C)ncc2-c2ccccc2)c(O)c1,0,-28*,0,4,-8,-5
C[C@@H]1C/C=C/C[C@H](c2ccc3c(c2)OCO3)NC(=O)[C@@H](C)N(C)C(=O)c2ccccc2O1,/,3,/,/,/,/
CCN(CC)c1ccc(/C=N/NC(=O)OC)c(O)c1,3,/,-1,1,7,4
CC(C)NC(=O)Nc1ccc2c(c1)C(=O)N([C@H](C)CO)C[C@H](C)[C@H](CN(C)S(=O)(=O)c1cccs1)OCCCC[C@H](C)O2,3,-5,/,/,/,/
CCc1ccc(-c2nn(-c3cc(Cl)ccc3[N+](=O)[O-])c(=O)c3ccccc23)cc1,-2,/,4,37*,-4,-1
CCCCCCCNC(=O)C1(CC2CC(c3cccc(Br)c3)=NO2)CCN(C(=O)CCCCCBr)CC1 (stereo not drawn),-1,-20*,-2,-14,/,4
Cc1ccc(S(=O)(=O)N2[C@@H](c3ccc(Br)cc3)C(C(=O)O)=CC[C@H]2c2ccc(C(C)C)cc2)cc1,-3,-23*,0,-6,2,9
c1ccc(-c2nc(CSc3nnc(-c4cccs4)o3)cs2)cc1,3,/,0,29*,-8,1
CCCN1C[C@@H](C)[C@H](OC)CN(C)C(=O)c2ccc(NC(=O)c3cccc(F)c3)cc2OC[C@@H]1C,115*,-4,/,/,/,/
CO[C@H]1CN(C)C(=O)c2cc(NC(=O)C3CCOCC3)ccc2OC[C@@H](C)NC[C@H]1C,107*,2,/,/,/,/
COc1cccc(/C=N/NC(=O)C(C)n2nc(C)c([N+](=O)[O-])c2C)c1O (stereo not drawn),/,-22*,0,9,-1,0
C[C@H]1CN([C@@H](C)CO)S(=O)(=O)c2ccc(-c3ccncc3)cc2O[C@@H]1CN(C)Cc1cccnc1,0,-10,/,/,/,/
COC(=O)[C@]1(C)N[C@H](CN(C)S(=O)(=O)c2ccc(C)cc2)[C@@H]2C(=O)N(C)C(=O)[C@@H]21,-1,-6,-1,-7,-2,-3
COc1ccc(CCNC(=O)c2nc(-c3cccs3)no2)cc1OC,/,-22*,4,-7,5,-1
COc1ccc(NC(=O)N(C)C[C@H]2Oc3ccc(NC(=O)C4CCCCC4)cc3C(=O)N([C@H](C)CO)C[C@H]2C)cc1,5,-4,/,/,/,/
Cc1ccc(Nc2nc(CSc3nnc(-c4cccs4)o3)cs2)cc1,-2,/,1,35*,2,-1
COc1ccccc1N1CCN(C(=O)CSc2ncccc2-c2nc3ccccc3[nH]2)CC1,8,/,2,14,-6,2
CCC(=O)N1CC2(C1)CN(CC1CCOCC1)[C@@H](CO)c1c2c2ccc(OC)cc2n1C,/,7,/,/,/,/
CCN(CC)C(=O)COc1ccc2c(-c3ccc(OC)cc3)cc(=O)oc2c1,-1,-22*,0,7,2,-2
O=C(CN1CCC(n2nnc3cc(F)ccc32)CC1)N1CCc2ccccc2C1,0,-23*,0,3,-1,-3
C[C@H](CO)N1C[C@H](C)[C@@H](CN(C)Cc2ccc(Oc3ccccc3)cc2)Oc2c(NC(=O)Nc3ccc(F)cc3)cccc2C1=O,0,-3,/,/,/,/
SMILES,Cneo AK release,rRNA inh HTS,iPSC survival up,SKN-1 block,MT1-MMP act inh,DAGLB inh
CC(=O)c1ccc(OCc2cc(C(=O)N3CCCCC3c3cccnc3)no2)cc1 (stereo not drawn),-11,-28*,0,10,4,3
CNC[C@H]1OCCCC[C@H](C)Oc2ccc(NS(=O)(=O)c3ccc(Cl)cc3)cc2C(=O)N([C@H](C)CO)C[C@@H]1C,/,3,/,/,/,/
Cc1ccc(CCSc2ccc(F)cc2)cn1,-1,-22*,0,-3,3,/
Cc1ccc(Cl)cc1N1CCN(C(c2cccnc2)c2nnnn2C2CCCCC2)CC1 (stereo not drawn),-1,/,0,-2,-23,-3
CSc1nc(C(=O)N2CCCC(C(=O)c3ccc(Cl)cc3)C2)cs1 (stereo not drawn),/,-31*,-1,3,-4,-4
CCC(=O)N(C)C[C@H]1Oc2cc(C#CC(C)(C)O)ccc2S(=O)(=O)N([C@@H](C)CO)C[C@H]1C,-2,3,/,/,/,/
Clc1ccc(OCc2nc(-c3ccncc3)no2)c(Cl)c1,-15,/,-1,24,3,-4
Clc1nc(NCCc2ccccc2)c2cn[nH]c2n1,0,-30*,-2,-4,7,0
COc1cccc(-c2nc(-c3ccc(Br)o3)no2)c1,-3,20,-1,-9,3,-12
Cc1oc2cc(O)ccc2c(=O)c1Oc1ccccc1,9,/,2,-11,6,-2
Cc1cc(C)c(C#N)c(SCS(=O)Cc2ccccc2)n1 (stereo not drawn),-1,/,2,4,0,0
O=C(Nc1nc(-c2ccccc2)cs1)c1ccccc1F,-1,-20*,0,53*,-1,-15
COc1ccc(CCNC(=S)NCCc2ccc(OC)c(OC)c2)cc1OC,0,0,-2,-3,4,-9
O=C(Nc1ccc(SC(F)F)cc1)c1ccccc1F,/,-16,-2,41*,5,-3
